Results: ChEMBL document CHEMBL1149043, “Antiplatelet constituents of formosan Rubia akane” (1994)

Experiments:
Platelet [1] = assay: Inhibition of arachidonic acid-induced platelet aggregation in rabbit platelet assessed as aggregation at 300 uM treated 3 mins before arachidonic acid challenge by turbidimetric method; format: functional, Oryctolagus cuniculus; design: scale not given: the % may be the effect or the level left
Summary of the method: (§1)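 Washed rabbit platelets (EDTA PRP, 4.5×10^8/ml, Tyrode's with 0.35% BSA) were preincubated 3 min at 37° with agent at 300 μM or 0.5% DMSO control. Percent aggregation was read turbidimetrically and reported as mean±SEM (n) with significance versus control.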

Platelet [2] = assay: Inhibition of thrombin-induced platelet aggregation in rabbit platelet assessed as aggregation at 300 uM treated 3 mins before thrombin challenge by turbidimetric method; format: functional, Oryctolagus cuniculus; summary of the method: as §1
Platelet [3] = assay: Inhibition of platelet activating factor-induced platelet aggregation in rabbit platelet assessed as aggregation at 300 uM treated 3 mins before platelet activating factor challenge by turbidimetric method; format: functional, Oryctolagus cuniculus; summary of the method: as §1
Platelet [4] = assay: Inhibition of collagen-induced platelet aggregation in rabbit platelet assessed as aggregation at 300 uM treated 3 mins before collagen challenge by turbidimetric method; format: functional, Oryctolagus cuniculus; summary of the method: as §1
Platelet [5] = assay: Inhibition of thrombin-induced platelet aggregation in rabbit platelet assessed as aggregation at 50 uM treated 3 mins before thrombin challenge by turbidimetric method; format: functional, Oryctolagus cuniculus; design: scale not given: the % may be the effect or the level left
Summary of the method: (§2)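 Rabbit platelets, washed from EDTA PRP and suspended at 4.5×10^8/ml in Tyrode's/0.35% BSA, were preincubated 3 min at 37° with agent at 50 μM, with 0.5% DMSO as control. Turbidimetric percent aggregation is given as mean±SEM (n).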

Platelet [6] = assay: Inhibition of arachidonic acid-induced platelet aggregation in rabbit platelet assessed as aggregation at 50 uM treated 3 mins before arachidonic acid challenge by turbidimetric method; format: functional, Oryctolagus cuniculus; design: scale not given: the % may be the effect or the level left; summary of the method: as §2
Platelet [7] = assay: Inhibition of platelet activating factor-induced platelet aggregation in rabbit platelet assessed as aggregation at 50 uM treated 3 mins before platelet activating factor challenge by turbidimetric method; format: functional, Oryctolagus cuniculus; design: scale not given: the % may be the effect or the level left; summary of the method: as §2
Platelet [8] = assay: Inhibition of collagen-induced platelet aggregation in rabbit platelet assessed as aggregation at 50 uM treated 3 mins before collagen challenge by turbidimetric method; format: functional, Oryctolagus cuniculus; design: scale not given: the % may be the effect or the level left; summary of the method: as §2
Platelet [9] = assay: Antiplatelet activity against rabbit platelet assessed as inhibition of collagen-induced platelet aggregation treated 3 mins before collagen challenge by turbidimetric method; format: functional, cell-based; conditions: Oryctolagus cuniculus
Platelet [10] = assay: Antiplatelet activity against rabbit platelet assessed as inhibition of arachidonic acid-induced platelet aggregation treated 3 mins before arachidonic acid challenge by turbidimetric method; format: functional, cell-based; conditions: Oryctolagus cuniculus

Q: Which Activity (Platelet [1]) does the source give for `CC(=O)O[C@H]1[C@H](O)[C@@H](CO)O[C@@H](Oc2cc3c(c(O)c2C)C(=O)c2ccc(O)cc2C3=O)[C@@H]1O[C@@H]1O[C@H](C)[C@@H](O)[C@H](O)[C@@H]1O` here?
A: 90.6%

Q: And the Percent platelet aggregation (Platelet [2])?
A: 82.4%

Q: What about the Platelet aggregation (Platelet [3]) of the same molecule?
A: 81.5%

Q: What about the Platelet aggregation (Platelet [4]) of the same molecule?
A: 82.4%

Q: Which Activity (Platelet [5]) does the source give for `CC(=O)Oc1ccccc1C(=O)O` [ASPIRIN] here?
A: 91.9%

Q: What about the Activity (Platelet [6]) of the same molecule?
A: 0%

Q: What about the Activity (Platelet [7]) of the same molecule?
A: 90.5%

Q: What about the Activity (Platelet [8]) of the same molecule?
A: 85.4%

Q: For `COC(=O)c1c(CC=C(C)C)c(O[C@@H]2O[C@H](CO)[C@@H](O)[C@H](O)[C@H]2O)c2ccccc2c1O[C@@H]1O[C@H](CO)[C@@H](O)[C@H](O)[C@H]1O`, which Activity (Platelet [1]) is on record?
A: 86.9%

Q: What about the Percent platelet aggregation (Platelet [2]) of the same molecule?
A: 91.3%

Q: What about the Platelet aggregation (Platelet [3]) of the same molecule?
A: 90.3%

Q: And the Platelet aggregation (Platelet [4])?
A: 81.2%

Q: What does the source list for `O=C1c2ccccc2C(=O)c2c1cc(O[C@@H]1O[C@H](CO[C@@H]3OC[C@@H](O)[C@H](O)[C@H]3O)[C@@H](O)[C@H](O)[C@H]1O)c(CO)c2O` [LUCIDIN PRIMEVOROSIDE]?
A: Activity (Platelet [1]): 88.5%; Percent platelet aggregation (Platelet [2]): 92.2%; Platelet aggregation (Platelet [3]): 89.1%; Platelet aggregation (Platelet [4]): 83.5%

Q: What does the source list for `O=C1c2ccccc2C(=O)c2c(O)cc(O)cc21` [XANTHOPURPURIN]?
A: Activity (Platelet [1]): 85%; Percent platelet aggregation (Platelet [2]): 86.9%; Platelet aggregation (Platelet [3]): 82.6%; Platelet aggregation (Platelet [4]): 3.8%

Q: Which results are given for `Cc1c(O)cc2c(c1O)C(=O)c1ccc(O)cc1C2=O`?
A: Activity (Platelet [1]): 83%; Activity (Platelet [9]): Dose-dependent effect; Percent platelet aggregation (Platelet [2]): 85.5%; Platelet aggregation (Platelet [3]): 77.8%; Platelet aggregation (Platelet [4]): 8.2%

Q: With `Cc1ccc2c(c1O)C(=O)c1ccccc1C2=O` as the molecule, how does the Activity (Platelet [1]) read?
A: 81.6%

Q: What about the Percent platelet aggregation (Platelet [2]) of the same molecule?
A: 88.7%

Q: What about the Platelet aggregation (Platelet [3]) of the same molecule?
A: 82.3%

Q: What about the Platelet aggregation (Platelet [4]) of the same molecule?
A: 85.7%

Q: How did the Activity (Platelet [1]) turn out when `COC(=O)c1c2c(c3ccccc3c1O)OC(C)(C)C=C2` [MOLLUGIN] was run?
A: 0%

Q: What about the Percent platelet aggregation (Platelet [2]) of the same molecule?
A: 90.9%

Q: And the Platelet aggregation (Platelet [3])?
A: 62.5%

Q: And the Activity (Platelet [10])?
A: Dose-dependent effect

Q: And the Platelet aggregation (Platelet [4])?
A: 34.1%

Q: Which Activity (Platelet [1]) does the source give for `Cc1c(O[C@@H]2O[C@H](CO)[C@@H](O)[C@H](O)[C@H]2O[C@@H]2O[C@H](C)[C@@H](O)[C@H](O)[C@@H]2O)cc2c(c1O)C(=O)c1ccc(O)cc1C2=O` here?
A: 83.4%

Q: What about the Percent platelet aggregation (Platelet [2]) of the same molecule?
A: 87%

Q: And the Platelet aggregation (Platelet [3])?
A: 89.4%

Q: And the Platelet aggregation (Platelet [4])?
A: 84%

Q: How did the Activity (Platelet [1]) turn out when `O=C1c2ccccc2C(=O)c2c(O)cc(O[C@@H]3O[C@H](CO)[C@@H](O)[C@H](O)[C@H]3O)cc21` was run?
A: 71.9%

Q: What about the Activity (Platelet [9]) of the same molecule?
A: Dose-dependent effect

Q: And the Percent platelet aggregation (Platelet [2])?
A: 85.2%

Q: And the Platelet aggregation (Platelet [3])?
A: 65.5%

Q: And the Platelet aggregation (Platelet [4])?
A: 0%
